# Rows were chosen to be rich in hits. Some 2.7% of all compounds tested hit in one or more screens of this group.
# ABHD4 inh = ABHD4 (mouse) inhibition, primary FP screen; purified mABHD4, FP-Rh probe fluorescence polarization; inhibition, % at 8.92 µM; 0.54% of 370,000 active; AID 720543;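 active = inhibition exceeding the mean over every tested compound plus 3 SD, cut at about 30% in these data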;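 also: 0% = plate median of compound wells and 100% = S159A mutant with DMSO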
#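 Assay system: Wild-type mouse ABHD4 protein | Medium: HEPES pH 7.0 buffer, 150 mM NaCl, 0.01% Pluronic F-127 | Incubation: Enzyme–compound pre-incubation 45 min, then probe 60 min, both 25 °C | Technique: Fluorescence polarization with parallel and perpendicular emission, 525/598 nm | Evaluation: % inhibition of FP-Rh probe binding versus controls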
# HTRA1 inhibitor = blocks human HTRA1 serine peptidase | 0.5% of 340,000 active | recombinant HTRA1, FP-rhodamine activity-based probe, fluorescence polarization | AID 504803 | Q92743 | inhibition, % at 5.96 µM; in the data active = inhibition above about 36%;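 also: 0% = enzyme with DMSO and 100% = wells lacking enzyme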
# Target sequence (Q92743 whole entry, looked up): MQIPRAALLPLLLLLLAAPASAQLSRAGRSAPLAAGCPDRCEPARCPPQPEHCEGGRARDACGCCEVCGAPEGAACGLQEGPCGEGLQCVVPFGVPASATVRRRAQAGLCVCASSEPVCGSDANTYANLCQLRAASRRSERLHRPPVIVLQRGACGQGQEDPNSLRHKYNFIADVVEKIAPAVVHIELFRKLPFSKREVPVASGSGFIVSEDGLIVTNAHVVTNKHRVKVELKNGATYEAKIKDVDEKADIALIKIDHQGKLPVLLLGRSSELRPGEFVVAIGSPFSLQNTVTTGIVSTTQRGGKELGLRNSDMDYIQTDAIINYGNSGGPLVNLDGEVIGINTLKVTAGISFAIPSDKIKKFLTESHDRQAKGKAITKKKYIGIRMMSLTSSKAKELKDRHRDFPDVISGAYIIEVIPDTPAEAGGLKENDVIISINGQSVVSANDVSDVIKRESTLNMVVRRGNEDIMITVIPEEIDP
# TCR CD3 inh = inhibitors of human TCR-CD3 interaction | TAMRA-labeled TCR probe fluorescence, biochemical | inhibition, % at 9.4 µM | 0.37% of 360,000 active; in the data active = inhibition above about 19%;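 also: recombinant mutant TCR 2C K166C tagged with TAMRA read by polarization; 0% = receptor in buffer alone and 100% = receptor with positive control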
# SIAE primary = human SIAE inhibition, primary screen; Q9HAT2; SIAE FP-Rh probe binding, fluorescence polarization; inhibition, % at 9.66 µM; 0.69% of 370,000 active;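 active = inhibition above a cutoff: mean of compounds within the control limits plus 3 SD of those, cut at about 17% in these data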;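 also: 0% = plate median of compound wells and 100% = probe without SIAE protein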
# PRMT1 FP inh = inhibitors of human PRMT1; recombinant PRMT1, activity-based probe fluorescence polarization; inhibition, % at 2.79 µM; 1.3% of 370,000 active;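 active = inhibition above about 21% made by adding two undisclosed values, limit read from the data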
# An asterisk follows results filed as active; x = no result given.
SMILES,ABHD4 inh,HTRA1 inhibitor,TCR CD3 inh,SIAE primary,PRMT1 FP inh
Cc1cccc(CS(=O)(=O)c2ncc(Cl)c(C(=O)NCc3ccccc3)n2)c1,-2,5,5,4,24*
CCOC(=O)c1c(NC(C)=O)sc2c(O)cccc12,-5,0,-1,-6,0
CCOC(=O)NC1(Nc2ccc(C)cc2)Oc2ccccc2O1,22,32,-4,9,37*
O=C(CSc1ccccn1)Nc1nonc1[N+](=O)[O-],-8,3,4,-2,29*
O=S(=O)(c1ccc(C2=CSC3=NCCN23)cc1)N1CCOCC1,7,-2,-4,2,24*
O=C(CNc1ccc2ccccc2c1)N/N=C/c1ccncc1,10,3,-9,5,22*
Cc1ccc(C)c(/C=N/n2cc(-c3ccccc3)[nH]c2=S)c1,-2,-3,-4,2,24*
COc1cccc(Nc2nc(C(C)N)cs2)n1 (centres undefined),4,x,2,2,0
CC(=O)c1cccc(NC(=O)c2cnn3c(C)cc(C)nc23)c1,-1,x,x,1,8
O=[N+]([O-])c1c(NCCCO)cc(Sc2nc3ccccc3s2)c2nonc12,x,8,x,x,x
COc1ccc(/C=C/C(=O)NCC2COc3ccccc3O2)cc1OC (centres undefined),-5,-5,2,-7,-1
CCn1cc(C(=O)O)c(=O)c2cnc(N3CCN(C(=S)NC(=O)c4ccc(OC)cc4)CC3)nc21,-3,1,-8,17*,-6
Cc1cc(NS(=O)(=O)c2ccc(NC(=O)/C=C/c3ccco3)cc2)nc(C)n1,0,-2,-2,-3,24*
CC(C)N(C[C@@H]1CSCCS(=O)(=O)N1)C(C)C,3,x,0,5,-3
CCn1c(CCNC(=O)c2cccs2)nnc1SCC(=O)c1ccc(OC)cc1,-2,-10,-6,6,22*
CCOC(=O)c1cnc2c(C(=O)OC)cccc2c1NCc1ccco1,4,-4,-4,3,22*
COc1ccccc1/C=C\C=N\n1c(-c2ccc(Cl)cc2Cl)n[nH]c1=S,-13,-7,-2,1,22*
O=C1C2C3C=CC(CC3)C2C(=O)N1c1ccccc1 (centres undefined),-6,-4,1,-1,-2
Fc1cccc(C[n+]2csc3ccccc32)c1,-8,1,3,-2,75*
CC(=O)C1=C(C)N(Cc2ccc(F)cc2)C(=S)NC1c1ccccc1 (centres undefined),2,x,4,9,-3
Cc1c(O)nc(SCC(=O)Nc2ccc3c4c(cccc24)CC3)n(-c2ccc(F)cc2)c1=O,5,6,6,-1,25*
CCCCc1ccc(NC(=O)CSc2nc(=O)n3cc(C)ccc3n2)cc1,-3,-8,3,-16,4
C=C1C(=O)[C@]23C[C@H]1CCC2[C@@]1(C)C(C[C@@H]3O)[C@](C)(C(=O)OC)CC[C@@H]1OC(C)=O (some centres undefined),5,x,-3,-2,24*
COC[C@H]1CCCN1c1ccc2c(c1)O[C@@H]1CCN(C1)S2(=O)=O,2,x,x,-6,6
CC1(NC(=O)CCc2nc3ccccc3c(=O)[nH]2)CCS(=O)(=O)C1 (centres undefined),6,-2,-13,1,2
SMILES,ABHD4 inh,HTRA1 inhibitor,TCR CD3 inh,SIAE primary,PRMT1 FP inh
Cc1ccc2c(c1)sc(-c1ccc(N(C)C)cc1)[n+]2C,8,10,1,0,18
CCCCNC(=O)C1(N2C(=O)c3ccccc3C2=O)CCCC1,6,x,-1,-4,4
COc1ccc(C(=O)Nc2nc(CC(=O)NCCc3ccccc3)cs2)cc1,-5,-10,4,-1,-1
Cc1c(Cl)cccc1NC(=O)CSc1nncn1-c1ccccn1,-15,5,-3,-3,24*
COC(=O)c1ccc(C2Nc3ccc(/C(C)=N/NC(=O)C(OC)c4ccccc4)cc3C3C=CCC32)cc1 (centres undefined),14,21,1,22*,16
Cc1nc(C(F)(F)F)ccc1C(=O)N1CCC1(C)C(=O)NS(=O)(=O)c1ccc(C#N)cc1 (centres undefined),2,x,-5,-1,-5
Fc1ccccc1/C=N/n1cc(-c2ccccc2)[nH]c1=S,6,2,9,1,24*
Cc1cccc(-n2cnc3c(c2=O)c2nc4ccccc4nc2n3Cc2ccco2)c1,-4,-17,3,-6,21*
O=C1/C(=C/C=C/c2ccccc2)Oc2c1ccc(O)c2CN1CCN(CCO)CC1,4,4,-13,-11,21*
CCO/C(=C/c1sc2ccc(OC)cc2[n+]1CCCS(=O)(=O)[O-])CC,7,9,5,0,77*
CCn1c2ccccc2c2n[nH]c(=S)nc21,4,-1,0,-1,1
NC(=S)N/N=C/c1ccc(-c2ccc([N+](=O)[O-])cc2)o1,15,22,3,9,21*
CCC(=O)N(CC)C1=C(O)c2ccccc2C(=O)C1=O,15,4,-3,-3,53*
C=CCN1C(=O)/C(=C2/Sc3ccccc3N2CCCS(=O)(=O)O)SC1=S,36*,17,2,3,15
CCCOc1ccc(N2C(=O)CC(SCCN)C2=O)cc1 (centres undefined),1,2,2,5,22*
COCCCN1C(=O)C(CC(=O)NCC2CCCCC2)CC(C(=O)N2CCOCC2)=C1C (centres undefined),0,2,-6,1,7
c1coc(-c2nc3c4ccccc4ccn3c2Cc2ccsc2)c1,3,x,4,-4,32*
Cc1cc(O)cc(=O)n1-c1cccc([N+](=O)[O-])c1,1,x,-3,-4,1
COc1ccc(S(=O)(=O)Nc2ccc3c(c2)C(=O)N([C@H](C)CO)C[C@H](C)[C@@H](CN(C)C(=O)Nc2ccc(C(F)(F)F)cc2)O3)cc1,-16,-21,3,-16,-1
COC(=O)C1CSC(C(=O)OC)N1C(=O)Nc1c(C)cccc1C (centres undefined),2,2,5,0,0
CN1CCN(C(=O)Cn2c(=O)oc3cc(S(=O)(=O)NCc4ccccc4)ccc32)CC1,-1,2,5,25*,0
COCCCNC(=O)CSc1nnc(-c2ccncc2)n1-c1ccc(OC)cc1,2,x,x,-1,2
CCOC(=O)Nc1ccc(Cc2ccncc2)cc1,1,3,-1,6,-1
Cc1nc2cc(NC(=O)N3CCN(c4ccccn4)CC3)ccc2o1,1,-5,-1,1,2
Cc1ccc(O)c(C=Nc2cc(C)ccc2O)c1,x,21,x,x,x
O=C(O)C1CSC(c2ccc(O)c([N+](=O)[O-])c2)N1 (centres undefined),-1,9,3,6,6
Cc1ccc(/C=C2\Oc3cc(OC(=O)N4CCOCC4)ccc3C2=O)cc1,12,1,-5,0,-1
COC(=O)c1c(-c2ccc(OC)cc2)c2c(c3c4cc(OC)ccc4n(S(=O)(=O)c4ccc(C)cc4)c13)C(=O)N(C)C2,-6,x,-1,4,4
Cc1cc(C)c2c(ccc3ccccc32)n1,4,-4,-4,2,0

# High-throughput results: PubChem BioAssay, The Scripps Research Institute Molecular Screening Center
